From ChEMBL document CHEMBL3585302, “Synthesis and antibacterial activities of cadiolides A, B and C and analogues” (Bioorg Med Chem, 2015)
Active and inactive are the calls of the source. The calls are words filed in the database; no cut-off is given here.

How the values were obtained:
[1] = tested on: Bacillus cereus; assay: Antibacterial activity against Bacillus cereus CECT 148 assessed as inhibition of microbial growth at 125 ug/ml incubated for 18 hrs by 2-fold microtiter broth dilution method; type: functional, organism-based
Method in brief: (§1)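 Compounds in DMSO, ten 2-fold serial dilutions (125 down to 0.24 µg/mL tested). Bacteria at OD620 = 0.001 in Nutrient Broth mixed 1:1 with dilutions. Incubated overnight (18 h) at 28°C or 37°C according to strain. Growth read turbidimetrically at OD620. MIC is the lowest concentration giving complete growth inhibition. Triplicate runs. Tetracycline as reference.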

[2] = tested on: Bacillus subtilis; assay: Antibacterial activity against Bacillus subtilis CECT 35 assessed as inhibition of microbial growth at 125 ug/ml incubated for 18 hrs by 2-fold microtiter broth dilution method; type: functional, organism-based; method in brief: as §1
[3] = tested on: Salmonella typhi; assay: Antibacterial activity against Salmonella typhi CECT 409 assessed as inhibition of microbial growth at 125 ug/ml incubated for 18 hrs by 2-fold microtiter broth dilution method; type: functional, organism-based; settings: Salmonella enterica subsp. enterica serovar Typhi
Method in brief: (§2)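 Compounds in DMSO, ten 2-fold serial dilutions (125 down to 0.24 µg/mL), mixed 1:1 with bacteria in Nutrient Broth at OD620 = 0.001. Incubated overnight (18 h) at 28 or 37 °C depending on strain. Growth read turbidimetrically at OD620; MIC is the lowest concentration completely inhibiting growth, per CLSI. Triplicate runs; tetracycline reference.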

[4] = tested on: Enterococcus faecalis; assay: Antibacterial activity against Enterococcus faecalis CECT 481 assessed as inhibition of microbial growth at 125 ug/ml incubated for 18 hrs by 2-fold microtiter broth dilution method; type: functional, organism-based; method in brief: as §1
[5] = tested on: Escherichia coli; assay: Antibacterial activity against Escherichia coli CECT 100 assessed as inhibition of microbial growth at 125 ug/ml incubated for 18 hrs by 2-fold microtiter broth dilution method; type: functional, organism-based; method in brief: as §1
[6] = tested on: Pectobacterium carotovorum; assay: Antibacterial activity against Erwinia carotovora CECT 225 assessed as inhibition of microbial growth at 125 ug/ml incubated for 18 hrs by 2-fold microtiter broth dilution method; type: functional, organism-based; method in brief: as §1
[7] = tested on: Staphylococcus aureus; assay: Antibacterial activity against Staphylococcus aureus CECT 86 assessed as inhibition of microbial growth at 125 ug/ml incubated for 18 hrs by 2-fold microtiter broth dilution method; type: functional, organism-based; method in brief: as §1
[8] = tested on: Escherichia coli; assay: Antibacterial activity against Escherichia coli CECT 405 assessed as inhibition of microbial growth at 125 ug/ml incubated for 18 hrs by 2-fold microtiter broth dilution method; type: functional, organism-based; method in brief: as §1
[9] = tested on: Escherichia coli; assay: Antibacterial activity against Escherichia coli CECT 100 assessed as inhibition of microbial growth incubated for 18 hrs by 2-fold microtiter broth dilution method; type: functional, organism-based; settings: CECT 100, 18 h; method in brief: as §1
[10] = tested on: Bacillus cereus; assay: Antibacterial activity against Bacillus cereus CECT 148 assessed as inhibition of microbial growth incubated for 18 hrs by 2-fold microtiter broth dilution method; type: functional, organism-based; settings: CECT 148, 18 h; method in brief: as §1
[11] = tested on: Pectobacterium carotovorum; assay: Antibacterial activity against Erwinia carotovora CECT 225 assessed as inhibition of microbial growth incubated for 18 hrs by 2-fold microtiter broth dilution method; type: functional, organism-based; settings: CECT 225, 18 h; method in brief: as §1
[12] = tested on: Escherichia coli; assay: Antibacterial activity against Escherichia coli CECT 405 assessed as inhibition of microbial growth incubated for 18 hrs by 2-fold microtiter broth dilution method; type: functional, organism-based; settings: CECT 405, 18 h; method in brief: as §1
[13] = tested on: Salmonella typhi; assay: Antibacterial activity against Salmonella typhi CECT 409 assessed as inhibition of microbial growth incubated for 18 hrs by 2-fold microtiter broth dilution method; type: functional, organism-based, Salmonella enterica subsp. enterica serovar Typhi; settings: Salmonella enterica, CECT 409, 18 h; method in brief: as §2
[14] = tested on: Enterococcus faecalis; assay: Antibacterial activity against Enterococcus faecalis CECT 481 assessed as inhibition of microbial growth incubated for 18 hrs by 2-fold microtiter broth dilution method; type: functional, organism-based; settings: CECT 481, 18 h; method in brief: as §1
[15] = tested on: Bacillus subtilis; assay: Antibacterial activity against Bacillus subtilis CECT 35 assessed as inhibition of microbial growth incubated for 18 hrs by 2-fold microtiter broth dilution method; type: functional, organism-based; settings: CECT 35, 18 h; method in brief: as §1
[16] = tested on: Staphylococcus aureus; assay: Antibacterial activity against Staphylococcus aureus CECT 86 assessed as inhibition of microbial growth incubated for 18 hrs by 2-fold microtiter broth dilution method; type: functional, organism-based; settings: CECT 86, 18 h; method in brief: as §1

Compound	growth inhibition (GI) [1]	growth inhibition (GI) [2]	growth inhibition (GI) [3]	growth inhibition (GI) [4]	growth inhibition (GI) [5]	growth inhibition (GI) [6]	growth inhibition (GI) [7]	growth inhibition (GI) [8]	MIC [9] [µg/mL]	MIC [10] [µg/mL]	MIC [11] [µg/mL]	MIC [12] [µg/mL]	MIC [13] [µg/mL]	MIC [14] [µg/mL]	MIC [15] [µg/mL]	MIC [16] [µg/mL]
COc1ccc(C2=C(C(=O)c3ccc(O)c(Br)c3)C(=O)O/C2=C\c2ccc(O)c(Br)c2)cc1	inactive	inactive	inactive	inactive	inactive	inactive	inactive	inactive								
COc1c(Br)cc(C2=C(C(=O)c3ccc(O)c(Br)c3)C(=O)O/C2=C\c2ccc(O)c(Br)c2)cc1Br	inactive	inactive	inactive	inactive	inactive	inactive	inactive	inactive								
O=C1O/C(=C\c2cc(Br)c(O)c(Br)c2)C(c2cc(Br)c(O)c(Br)c2)=C1C(=O)c1ccc(O)c(Br)c1									> 125	3.9	125	1.95	3.9	3.9	125	3.9
O=C1O/C(=C\c2ccc(O)c(Br)c2)C(c2ccc(O)cc2)=C1C(=O)c1ccc(O)cc1									> 125	125	> 125	> 125	> 125	> 125	> 125	> 125
O=C1O/C(=C\c2cc(Br)c(O)c(Br)c2)C(c2cc(Br)c(O)c(Br)c2)=C1C(=O)c1cc(Br)c(O)c(Br)c1 [CADIOLIDE B]									> 125	7.81	> 125	7.81	15.6	7.81	> 125	7.81
CN(C)[C@@H]1C(O)=C(C(N)=O)C(=O)[C@@]2(O)C(O)=C3C(=O)c4c(O)cccc4[C@@](C)(O)[C@H]3C[C@@H]12 [TETRACYCLINE]									3.9	3.9	3.9	7.81	7.81	0.48	0.97	0.24
O=C1O/C(=C\c2ccc(O)c(Br)c2)C(c2ccc(O)cc2)=C1C(=O)c1ccc(O)c(Br)c1									> 125	3.9	> 125	125	125	> 125	> 125	> 125
O=C1O/C(=C\c2cc(Br)c(O)c(Br)c2)C(c2ccc(O)c(Br)c2)=C1C(=O)c1ccc(O)c(Br)c1									> 125	1.95	125	3.9	3.9	1.95	125	3.9
O=C1O/C(=C\c2ccc(O)c(Br)c2)C(c2ccc(O)c(Br)c2)=C1C(=O)c1ccc(O)cc1									15.6	15.6	125	15.6	31.2	31.2	125	31.2
O=C1O/C(=C\c2ccc(O)cc2)C(c2ccc(O)cc2)=C1C(=O)c1ccc(O)cc1									62.5	62.5	125	62.5	125	125	> 125	62.5
O=C1O/C(=C\c2ccc(O)c(Br)c2)C(c2ccc(O)c(Br)c2)=C1C(=O)c1cc(Br)c(O)c(Br)c1 [CADIOLIDE C]									> 125	3.9	125	3.9	3.9	3.9	125	3.9
